Reference: ChEMBL document CHEMBL3612040, “Discovery of Selective Small Molecule Inhibitors of Monoacylglycerol Acyltransferase 3” (J Med Chem, 2015)

Legend:
[1] = Lipophilicity, logD of the compound at pH 7.4; format: physicochemical; settings: buffer
Method in brief: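 Shake-flask octanol:water partition at pH 7.4, with MS analysis of samples.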

Hepatocyte = assay: Drug metabolism in human hepatocytes assessed as compound oxidation; format: ADME, cell-based
[2] = Apparent permeability in RRCK cells; format: ADME, cell-based, Canis lupus familiaris, MDCKII-LE; settings: dog, MDCK
[3] = Intrinsic clearance in human liver microsomes; format: ADME; settings: read-out: CLH
CYP2C9 = CYP2C9 (Homo sapiens, UniProt P11712); assay: Inhibition of CYP2C9 (unknown origin) at 3 uM; format: ADME
CYP2C8 = target: T1, CYP2C8 (Homo sapiens, UniProt P10632); assay: Inhibition of CYP2C8 (unknown origin) at 3 uM; format: ADME
T1 sequence (P10632 whole entry): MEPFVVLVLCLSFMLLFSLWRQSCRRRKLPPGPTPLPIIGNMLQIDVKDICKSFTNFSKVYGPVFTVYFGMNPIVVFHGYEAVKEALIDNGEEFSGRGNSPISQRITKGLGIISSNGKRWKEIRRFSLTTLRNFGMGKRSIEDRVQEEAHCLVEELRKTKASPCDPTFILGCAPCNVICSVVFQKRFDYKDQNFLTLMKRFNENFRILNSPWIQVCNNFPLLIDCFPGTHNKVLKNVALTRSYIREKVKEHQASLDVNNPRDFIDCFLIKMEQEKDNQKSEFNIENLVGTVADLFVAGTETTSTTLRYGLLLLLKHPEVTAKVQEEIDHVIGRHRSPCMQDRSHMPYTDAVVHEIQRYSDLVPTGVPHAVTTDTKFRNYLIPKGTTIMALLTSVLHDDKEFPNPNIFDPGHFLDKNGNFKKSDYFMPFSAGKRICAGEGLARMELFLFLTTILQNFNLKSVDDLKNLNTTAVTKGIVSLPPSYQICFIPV

CYP2C9, sequence (P11712 whole entry): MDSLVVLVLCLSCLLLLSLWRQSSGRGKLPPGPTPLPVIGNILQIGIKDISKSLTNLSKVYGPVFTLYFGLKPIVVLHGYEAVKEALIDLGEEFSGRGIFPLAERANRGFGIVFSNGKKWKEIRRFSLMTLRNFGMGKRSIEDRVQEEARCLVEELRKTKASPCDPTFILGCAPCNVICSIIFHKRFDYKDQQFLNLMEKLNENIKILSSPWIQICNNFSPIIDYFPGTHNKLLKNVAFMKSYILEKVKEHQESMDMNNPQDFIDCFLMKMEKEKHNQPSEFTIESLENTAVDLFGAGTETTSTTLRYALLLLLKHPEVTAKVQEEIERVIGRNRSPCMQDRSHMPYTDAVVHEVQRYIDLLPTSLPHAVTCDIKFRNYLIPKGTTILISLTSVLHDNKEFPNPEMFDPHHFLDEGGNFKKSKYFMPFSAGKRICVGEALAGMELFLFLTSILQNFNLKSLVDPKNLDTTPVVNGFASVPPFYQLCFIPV

| logD [1] | Stability (Hepatocyte) | Papp [2] | microsomal CLint [3] | inhibition at 3 µM (CYP2C9) | inhibition at 3 µM (CYP2C8) | SMILES |
| --- | --- | --- | --- | --- | --- | --- |
| 0.9 | Stable | 5 ×10⁻⁶ cm/s | < 8 µL/min/mg |  |  | COc1cccc(CC(=O)N2Cc3ccc(S(=O)(=O)Nc4cnn(C5CCOCC5)n4)cc3C2)c1 |
| 3.9 |  | 4 ×10⁻⁶ cm/s | > 320 µL/min/mg |  |  | COc1cccc(CC(=O)N2Cc3ccc(S(=O)(=O)N(C)CCc4cccc(F)c4)cc3C2)c1 |
| 2.5 |  | 6 ×10⁻⁶ cm/s | 13 µL/min/mg | 95% | 62% | COc1cccc(CC(=O)N2Cc3ccc(S(=O)(=O)Nc4cnn(-c5ccc(F)cc5)n4)cc3C2)c1 |
| 0.2 |  | 1 ×10⁻⁶ cm/s | < 8 µL/min/mg |  |  | COc1cccc(CC(=O)N2Cc3ccc(S(=O)(=O)Nc4cnn(C)n4)cc3C2)c1 |
| 0.2 |  | 3 ×10⁻⁶ cm/s | < 8 µL/min/mg |  |  | COc1cccc(CC(=O)N2Cc3ccc(S(=O)(=O)Nc4cnn(C5COC5)n4)cc3C2)c1 |
